Screening data from PubChem BioAssay.
Shown are actives, neighbours in structure and some others; about 4.1% of the full set was active somewhere.
KCNQ1 act = potentiators or activators of KCNQ1 channel, primary screen, cell-based, thallium flux, high-throughput; Potassium voltage-gated channel subfamily KQT member 1 (Homo sapiens), P51787; CHO-K1 KCNQ1, thallium flux FluxOR fluorescence; stronger effect = higher value; B-score at 10 µM; hit rate 0.35% among 310,000; AID 2648, 2010;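 active means fluorescence ratio B-score, a plate-corrected score, at least three library SD, with initial intensity B-score within 5 SD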
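Assay system: stable KCNQ1 CHO-K1 line; medium: assay buffer, equal DMSO in all wells; timing: 90 min dye loading and 20 min compound exposure, both at room temperature; technique: kinetic FluxOR thallium fluorescence, 10-s 1-Hz baseline, 110-s post-stimulus read; read-out basis: B score of baseline-normalized fluorescence ratio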
KCC2 mod = KCC2 cotransporter modulators, thallium flux, primary screen, cell-based, HEK293 KCC2, FluoZin-2 fluorescence, MLSMR; KCC2 cells, thallium flux FluoZin-2 fluorescence; B-score of Tl+ flux slope (higher = more flux/activation; lower = inhibition) at 10 µM; hit rate 2.2% among 190,000; AID 1456, 2008;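 active means thallium flux slope and its plate-corrected score both differing from the plate sample mean at a set confidence after two filtering rounds, in either direction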;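 further: slope of fluorescence scaled to starting intensity during 10 to 20 s after thallium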
KCNK3 inh = human KCNK3 channel inhibitors, primary screen, CHO cells, FluxOR thallium flux, B-score; B-score at 10 µM; hit rate 0.84% among 340,000; Potassium channel subfamily K member 3 (Homo sapiens), O14649; FluxOR fluorescence; stronger effect = lower value;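 active means B-score under library mean minus 4 SD, starting fluorescence ratio at most library mean plus 5 SD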;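 further: more negative B-score means stronger inhibition of thallium flux through KCNK3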
Target sequence (O14649 whole entry, looked up): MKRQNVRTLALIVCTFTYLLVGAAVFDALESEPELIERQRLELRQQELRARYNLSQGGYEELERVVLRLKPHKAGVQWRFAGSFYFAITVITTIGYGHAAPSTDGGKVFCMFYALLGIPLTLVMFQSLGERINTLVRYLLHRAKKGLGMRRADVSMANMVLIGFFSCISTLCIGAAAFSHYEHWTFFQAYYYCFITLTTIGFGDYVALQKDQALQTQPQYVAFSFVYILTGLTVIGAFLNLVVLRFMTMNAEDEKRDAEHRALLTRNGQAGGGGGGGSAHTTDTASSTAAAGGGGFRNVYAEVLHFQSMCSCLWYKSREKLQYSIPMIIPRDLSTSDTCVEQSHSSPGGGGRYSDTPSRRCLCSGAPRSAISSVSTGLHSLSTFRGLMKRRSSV
hERG protect = hERG rescue from dofetilide block, primary screen, cell-based, CHO-hERG, FluxOR thallium flux, dofetilide IC70. Voltage-gated inwardly rectifying potassium channel KCNH2 (Homo sapiens), Q12809. dofetilide IC70 present. activation (rescue from dofetilide block), less the hit threshold, % at 10 µM. hit rate 0.51% among 310,000. AID 1511, 2009;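 active means activation above the mean of controls blocked by dofetilide plus 5 SD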;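 further: thallium influx through hERG after potassium depolarization seen as dye fluorescence rise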
KCNQ1 block = inhibitors of human KCNQ1 channel, primary screen, cell-based, thallium flux, high-throughput. CHO-K1 KCNQ1, FluxOR thallium flux fluorescence; stronger effect = higher value. AID 2642, 2010. Potassium voltage-gated channel subfamily KQT member 1 (Homo sapiens), P51787. hit rate 1.3% among 310,000. B-score at 10 µM;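 active means compounds whose thallium flux B-score, printed positive for inhibition, exceeds three library SD while starting fluorescence stays within three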;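 further: channel opened by potassium depolarization with thallium stimulus after 20 min compound exposure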
KCNK9 block = KCNK9 potassium channel inhibitors, primary screen, HEK293 cells, thallium flux. FluxOR thallium flux fluorescence; stronger effect = lower value. B-score at 10 µM. hit rate 1.2% among 310,000. AID 488922, 2010;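 active means ratio B-score over 3 SD below the library mean, with starting fluorescence within 5 SD of its mean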;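 further: negative B-score means less thallium flux so channel inhibition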
KCNK9 inh conf = KCNK9 potassium channel inhibitors, confirmation, HEK293 cells, thallium flux, duplicate | hit rate 43% among 4,900 | FluxOR thallium flux fluorescence | shares compounds with KCNK9 block | inhibition, % at 10 µM;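 active means thallium signal inhibited by more than 5 SD of the compound-free buffer control wells, on both duplicate plates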;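 further: 0% = assay buffer control wells without compound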
Kir2-1 spec = mouse Kir2.1 channel inhibition, confirmation, selectivity assay for KCNK9 modulator project, cell-based, HEK293, thallium flux; shares compounds with KCNK9 block; Kir2.1 cells, FluxOR thallium flux fluorescence; inhibition, % at 10 µM; hit rate 4% among 4,900; AID 492993, 2010;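 active means thallium signal drop more than 5 SD beyond the mean of the no-compound control wells, seen in both duplicate plates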;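 further: signal is fluorescence rise after thallium addition divided by baseline fluorescence; plate controls were assay buffer only for no effect and full block by chlorpromazine control for full effect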
KCNK9 uninduced = thallium flux in non-induced HEK293 cells, confirmation, counter-screen for KCNK9 inhibitor project, cell-based, second counter screen, non-induced KCNK9-HEK293; shares compounds with KCNK9 block; FluxOR thallium flux; inhibition, % at 10 µM; hit rate 40% among 4,900; AID 492997, 2010;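 active means thallium signal drop beyond 5 SD of the untreated control mean, on both duplicate plates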;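 further: plate controls were buffer only IC0 wells for no effect and SID17386958 at its maximal inhibitory level for full effect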
The depositor's hits bear a star; i = inactive; . = no result shown.

SMILES | KCNQ1 act | KCC2 mod | KCNK3 inh | hERG protect | KCNQ1 block | KCNK9 block | KCNK9 inh conf | Kir2-1 spec | KCNK9 uninduced
O=C1c2ccccc2C(=O)N1CCOc1ccccc1 | i | -0.42 | i | -13 | i | i | . | . | .
Cc1ccccc1-n1ncc2c(SCC(=O)NC3CCCC3)ncnc21 | i | . | i | -4 | i | i | . | . | .
CCNC(=O)Cn1cc(C#N)c2ccccc21 | i | 0.39 | i | -5 | i | i | . | . | .
Cc1cccc(NC(=O)CSc2cc(C)c(C#N)c3nc4ccccc4n23)c1 | i | . | i | -10 | i | i | i | i | i
COc1ccc(/C=N/n2c(N)nc(-c3ccccc3)c2-c2ccccc2)cc1 | i | -0.62 | i | -40 | i | i | i | i | i
Cc1cc(O)ccc1C1(c2ccc(O)cc2C)OC(=O)c2ccccc21 | i | 0.53 | i | -2 | i | -13* | 44%* | i | i
O=C(NCc1ccccc1)C1=C[C@H](C2CCCCC2)C[C@H](OCc2ccc(CO)cc2)O1 | i | -0.016 | i | -7 | i | i | i | i | i
O=C(CSc1nc(O)cc(=O)n1-c1ccccc1)Nc1nc2ccccc2s1 | i | -0.94 | i | -4 | i | i | . | . | .
Cc1c(C(=O)N2CCC(Cc3ccccc3)CC2)cccc1[N+](=O)[O-] | i | -2.3 | i | -9 | i | i | . | . | .
CC(C)=CCc1c(O)ccc(C2COc3c(CC=C(C)C)c(O)cc(O)c3C2=O)c1O (stereo not drawn) | i | . | i | -18 | i | -24* | 66%* | i | 28%*
O=C1CN(S(=O)(=O)c2ccc(F)cc2)CCN1 | . | . | i | . | . | . | . | . | .
CNC(=S)N/N=C/c1c(C)nn(-c2ccccc2)c1Cl | i | 1.2 | i | -10 | i | i | . | . | .
COc1cccc(CN(C)C(=O)c2cc(COc3ccc(-n4cncn4)cc3)on2)c1 | i | . | i | -14 | i | i | . | . | .
COc1ccc(-c2nn(-c3ccccc3)cc2C(=O)Nc2ccc(C(=O)O)cc2)cc1 | i | . | i | -1 | i | i | . | . | .
O=C1C=C(N2CCN(c3ccccn3)CC2)C(=O)c2c(O)ccc(O)c21 | . | . | i | . | . | . | . | . | .
COc1cccc(C2c3[nH]c4ccccc4c3CCN2Cc2cccn2-c2ncccn2)c1 (stereo not drawn) | i | -1.7 | i | -21 | i | -8.3* | 40%* | i | 48%*
CCn1cc(/C=C(\NC(=O)c2ccccc2F)C(=O)NCCN2CCOCC2)c2ccccc21 | i | . | i | -11 | i | i | i | i | i
Cc1sc(NC(=O)CSc2nnc(COc3ccc(Cl)cc3)n2C)c(C#N)c1C | i | 0.015 | i | -10 | i | i | . | . | .
